According to ChEMBL document CHEMBL1125201, “C-glycosidic analogues of lipid A and lipid X: synthesis and biological activities” (J Med Chem, 1991):

Key:
Mus musculus = test: Survival rate of the nonspecific resistance against Pseudomonas aeruginosa infection after intraperitoneal administration in ten mice; assay type: functional; design: unit: surviving mice (of 10)
In short: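 Compound (12.5 mg/kg, single dose) given ip to myelosuppressed mice on day -1, then iv infection with P. aeruginosa (Δ12) on day 0 at an LD35 inoculum; 10 mice per group; survival counted after 4-day observation; LPS (S. abortus equi) ip control group.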

[1] = Compound was evaluated for lethal dose after intravenous administration; assay type: toxicity, organism-based; conditions: mouse, in vivo
In short: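 Mice (C57BL/6, groups of six) given serial dilutions of compound iv via tail vein in pyrogen-free saline, with galactosamine 400 mg/kg ip given at the same time to sensitize to endotoxin; lethal toxicity recorded as LD50.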

Pseudomonas aeruginosa = test: Compound was evaluated for effective dose required for the nonspecific resistance against Pseudomonas aeruginosa after intraperitoneal administration; assay type: functional; conditions: ip
In short: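 Myelosuppressed mice got the compound ip on day -1 and were infected iv with P. aeruginosa (Δ12) on day 0 at an LD35 inoculum. Survival was scored over 4 days. ED50 was calculated by Probit analysis with confidence limits. Disaccharides were tested as lysine salts.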

Row | Structure (SMILES) | Survival rate (Mus musculus) | LD50 [1] [mg/kg] | ED50 (Pseudomonas aeruginosa) [mg/kg]
1 | CCCCCCCCCCCCCC(=O)O[C@H](CCCCCCCCCCC)CC(=O)O[C@H]1[C@H](O)[C@H](CO)O[C@@H](CC(=O)O)[C@@H]1NC(=O)C[C@H](O)CCCCCCCCCCC | 2 | – | –
2 | CCCCCCCCCCCCCC(=O)O[C@H](CCCCCCCCCCC)CC(=O)OC1C(O)C(CO)OC(OP(=O)(O)O)C1NC(=O)C[C@H](O)CCCCCCCCCCC (stereo not given in full) | 9 | 0.3 | 1.7
3 | CCCCCCCCCCC[C@@H](O)CC(=O)NC1C(OP(=O)(O)O)OC(CO)C(O)C1OC(=O)C[C@H](O)CCCCCCCCCCC (stereo not given in full) | 0 | – | –
4 | CCCCCCCCCCC[C@@H](O)CC(=O)NC1C(CC(=O)O)OC(CO)C(OC(=O)C[C@H](O)CCCCCCCCCCC)C1OC(=O)C[C@H](O)CCCCCCCCCCC (stereo not given in full) | 10 | 1 | 1.1
5 | CCCCCCCCCCC[C@@H](O)CC(=O)NC1C(CC(=O)O)OC(COC2OC(CO)C(O)C(OC(=O)C[C@H](O)CCCCCCCCCCC)C2NC(=O)C[C@H](O)CCCCCCCCCCC)C(O)C1OC(=O)C[C@H](O)CCCCCCCCCCC (stereo not given in full) | 10 | ~5.2 | 1.5
6 | CCCCCCCCCCC[C@@H](O)CC(=O)NC1C(OCC2OC(OP(=O)(O)O)C(NC(=O)C[C@H](O)CCCCCCCCCCC)C(OC(=O)C[C@H](O)CCCCCCCCCCC)C2O)OC(CO)C(O)C1OC(=O)C[C@H](O)CCCCCCCCCCC (stereo not given in full) | 8 | 3.5 | 3.4
7 | CCCCCCCCCCC[C@@H](O)CC(=O)NC1C(OCC2OC(CC(=O)O)C(NC(C)=O)C(OC(=O)C[C@H](O)CCCCCCCCCCC)C2O)OC(CO)C(O)C1OC(=O)C[C@H](O)CCCCCCCCCCC (stereo not given in full) | 7 | – | –
8 | CCCCCCCCCCC[C@@H](O)CC(=O)OC1C(O)C(CO)OC(CC(=O)O)[C@@H]1NC(C)=O (stereo not given in full) | 1 | – | –
9 | CCCCCCCCCCC[C@@H](O)CC(=O)NC1C(OP(=O)(O)O)OC(CO)C(OC(=O)C[C@H](O)CCCCCCCCCCC)C1OC(=O)C[C@H](O)CCCCCCCCCCC (stereo not given in full) | 10 | 0.8 | 1.1
10 | CCCCCCCCCCC[C@@H](O)CC(=O)N[C@H]1C(CC(=O)O)OC(CO)C(O)C1OC(=O)C[C@H](O)CCCCCCCCCCC (stereo not given in full) | 4 | – | –
11 | CCCCCCCCCCC[C@@H](O)CC(=O)N[C@H]1C(CC(=O)O)OC(CO)C(O)C1O (stereo not given in full) | 0 | – | –
12 | CCCCCCCCCCCCCC(=O)O[C@H](CCCCCCCCCCC)CC(=O)O[C@H]1[C@H](O)[C@H](CO)O[C@H](CC(=O)O)[C@@H]1NC(=O)C[C@H](O)CCCCCCCCCCC (stereo in doubt; 13a) | 4 | – | –
13 | CCCCCCCCCCCCCC(=O)O[C@H](CCCCCCCCCCC)CC(=O)O[C@H]1[C@H](O)[C@H](CO)O[C@H](CC(=O)O)[C@@H]1NC(=O)C[C@H](O)CCCCCCCCCCC (stereo in doubt; 17b) | 9 | 0.2 | 1.8
